# Like-named read-outs stand apart in the source and are kept apart here. The star is where a group is joined. acrylodan = 6-acryloyl-2-dimethylaminonaphthalene, CN(C)c1ccc2cc(C(=O)CC*)ccc2c1
# Columns and labels:
# [1] = extrapolated from peptide binding, [lipid]eff > 10^−2 M
# ErbB1 [2] = conditions: cardiac fibroblasts; ref Murasawa et al., 1998; cited from earlier work
# ErbB1 [3] = experiment: EGF-mediated ErbB1 autophosphorylation in Cos1 cells; format: cell-based
# ErbB1 [4] = conditions: ref Li et al., 2004a, cited from earlier work; for steady-state ErbB1 autophosphorylation: times >20 min; for initial peak of ErbB1 autophosphorylation: two other cell types
# ErbB1 [5] = conditions: ref Li et al., 2004a; cited from earlier work
# [6] = effect of added agents on binding of ErbB1; conditions: 2 μM sphingosine; PC/PS vesicles
# ErbB1 [7] = conditions: A431 cells, 5 min after EGF; ref Friedman et al., 1989; cited from earlier work
# calmodulin (Ca/CaM) = calmodulin (Ca/CaM) (Homo sapiens, UniProt P0DP23); experiment: Ca/CaM binding by competition with PC/PS vesicles; set-up: species or system bovine brain and human brain; conditions: 2:1 PC/PS LUVs, 100 mM KCl, 1 mM MOPS, pH 7.0, 100 μM EGTA + 120 μM Ca2+; trace peptide ~5 nM; centrifugation; fit of Eq. 2
# In short: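 Trace (~5 nM) [3H]NEM-labelled test peptide mixed with 100-nm sucrose-loaded 2:1 PC/PS LUVs (total lipid 2 × 10−5 M; repeats with 3:1 PC/PS) and varied bovine or human brain CaM. Spun 100,000 g for 1 h. Percent bound from supernatant/pellet counts; KCaM from a competition equation (Eq. 2) fit.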
# [8] = format: binding; conditions: for rate of removal from vesicles by Ca/CaM: 2 μM Ca/CaM
# In short: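 Stopped-flow fluorescence mixing of two solutions. The second holds 0.5–7 μM CaM with 50 μM CaCl2. Both contain 100 mM KCl and 1 mM MOPS, pH 7.0. Time constants τ come from exponential fluorescence rise; the transfer rate constant is the slope of 1/τ against [CaM].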
# [9] = target: ErbB1(645–660) peptide with a phosphorylated Thr654 (human (from the printed accession P00533)); experiment: centrifugation of vesicles
# A431 cells = conditions: ref Hughes et al., 1991, cited from earlier work; for intracellular [Ca2+]: EGF
# hepatocytes = conditions: EGF, in the next 2–3 min, ref Nojiri and Hoek, 2000; cited from earlier work
# ErbB1 [10] = conditions: membranes and solubilized form; ref Davis et al., 1988; cited from earlier work
compound,measurement,setting,value
"645–660 region of ErbB1: tethered 645–660 region of ErbB1 (RRRHIVRKRTLRRLLQ; UniProt P00533 669-684, looked up, fragment)",ratio of bound/free = K[lipid]eff,[1],> 100
same,time bound to the plasma membrane (tethered region),[1],> 99%
CC(=O)OCOC(=O)CN(CC(=O)OCOC(C)=O)c1ccccc1OCCOc1ccccc1N(CC(=O)OCOC(C)=O)CC(=O)OCOC(C)=O [BAPTA-AM],angiotensin II–stimulated ErbB1 transactivation,ErbB1 [2],inhibit
NCCCCCCNS(=O)(=O)c1cccc2c(Cl)cccc12 [W-7],ErbB1 receptor levels,"ErbB1 [3]; 20–50 μM W-7, anti-ErbB1 reprobe",did not affect receptor levels
same,inhibition of EGF-mediated ErbB1 tyrosine phosphorylation,"ErbB1 [3]; 20–50 μM for 30 min, then 100 ng/ml EGF 10 min, Western blot 4G10",dose-dependent inhibition
same,steady-state ErbB1 autophosphorylation,ErbB1 [4],not the steady-state value
same,initial peak of ErbB1 autophosphorylation,ErbB1 [4],inhibit the initial peak
same,tyrosine kinase activity of purified ErbB1,ErbB1 [5],do not inhibit
same,angiotensin II–stimulated ErbB1 transactivation,ErbB1 [2],inhibit
NCCCCNS(=O)(=O)c1ccc2ccccc2c1 [W-12],steady-state ErbB1 autophosphorylation,ErbB1 [4],not the steady-state value
same,initial peak of ErbB1 autophosphorylation,ErbB1 [4],inhibit the initial peak
same,tyrosine kinase activity of purified ErbB1,ErbB1 [5],do not inhibit
NCCCCNS(=O)(=O)c1ccc2c(Cl)cccc2c1 [W-13],steady-state ErbB1 autophosphorylation,ErbB1 [4],not the steady-state value
same,initial peak of ErbB1 autophosphorylation,ErbB1 [4],inhibit the initial peak
same,tyrosine kinase activity of purified ErbB1,ErbB1 [5],do not inhibit
CCCCCCCCCCCCC/C=C/[C@@H](O)[C@@H](N)CO [sphingosine],ErbB1(645–660) peptide desorbed from vesicles,[6],75%
C/C=C(/C)C(=O)O[C@H]1C(C)=C2[C@H]([C@@H]1OC(=O)CCCCCCC)[C@@](C)(OC(C)=O)C[C@H](OC(=O)CCC)[C@@]1(O)[C@H]2OC(=O)[C@@]1(C)O [thapsigargin],receptor autophosphorylation,ErbB1 [7],inhibit receptor autophosphorylation
ErbB2(676–692): peptide corresponding to the juxtamembrane region of ErbB2 (Ac-CKRRQQKIRKYTMRRLLQ-NH2; not fully specified (residue 1)),Ca/CaM Association Constant (KCaM),calmodulin (Ca/CaM),6e+07 M⁻¹
ErbB3(667–683): peptide corresponding to the juxtamembrane region of ErbB3 (Ac-CRGRRIQNKRAMRRYLER-NH2; not fully specified (residue 1)),Ca/CaM Association Constant (KCaM),calmodulin (Ca/CaM),3e+06 M⁻¹
ErbB4(676–692): peptide corresponding to the juxtamembrane region of ErbB4 (Ac-CRRKSIKKKRALRRFLET-NH2; not fully specified (residue 1)),Ca/CaM Association Constant (KCaM),calmodulin (Ca/CaM),2e+07 M⁻¹
acrylodan-labeled ErbB1(645–660): ErbB1(645–660) labeled with acrylodan (Ac-C(acrylodan)RRRHIVRKRTLRRLLQ-NH2; SMILES CC[C@H](C)[C@H](NC(=O)[C@H](Cc1c[nH]cn1)NC(=O)[C@H](CCCNC(=N)N)NC(=O)[C@H](CCCNC(=N)N)NC(=O)[C@H](CCCNC(=N)N)NC(=O)[C@H](CSCCC(=O)c1ccc2cc(N(C)C)ccc2c1)NC(C)=O)C(=O)N[C@H](C(=O)N[C@@H](CCCNC(=N)N)C(=O)N[C@@H](CCCCN)C(=O)N[C@@H](CCCNC(=N)N)C(=O)N[C@H](C(=O)N[C@@H](CC(C)C)C(=O)N[C@@H](CCCNC(=N)N)C(=O)N[C@@H](CCCNC(=N)N)C(=O)N[C@@H](CC(C)C)C(=O)N[C@@H](CC(C)C)C(=O)N[C@@H](CCC(N)=O)C(N)=O)[C@@H](C)O)C(C)C),rate of removal from vesicles by Ca/CaM,[8]; 10% PS,100 s⁻¹
same,rate of removal from vesicles by Ca/CaM,[8]; 15% PS,10 s⁻¹
same,transfer rate constant (slope of 1/τ vs. [CaM]),[8]; 85:15 PC/PS vesicles (15% PS),5e+06 M⁻¹ s⁻¹
same,lifetime of peptide on vesicles,"[8]; 85:15 PC/PS vesicles, without Ca/CaM",~0.3 s
calcium/calmodulin (from UniProt P0DP23 1-149) (natural protein),fold reduction of KCaM against the unphosphorylated peptide,[9],20 fold
epidermal growth factor [EGF],increase of intracellular [Ca2+],"A431 cells; 30 nM EGF, ∼5 min",about fivefold
same,intracellular [Ca2+],A431 cells; 5 min,600 nM
same,intracellular [Ca2+],A431 cells; by 15 min,150 nM
same,intracellular [Ca2+],hepatocytes,150 nM
same,ErbB1 activation,ErbB1 [10],can activate ErbB1 both in membranes and in solubilized form
